Screens (PubChem)
Compounds with a hit are over-represented: about 2% of the library has one in this group of screens.
Exocytosis inh: blocks lytic granule exocytosis | inhibition, % at 10 µM | TALL-104 LAMP-1 surface exposure, flow cytometry; cells stimulated with thapsigargin and PMA | 360,000 compounds, 0.66% hits;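 active means inhibition above about 55%, limit read from the data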
MT1-MMP act inh: inhibitors of human MT1-MMP activation; P50281; HT1080 RFP-PRO-GFP cells, GFP/RFP ratio fluorescence, overnight; percent of plate control window, DMSO zero; GFP/RFP ratio change, % at 20 µM; 360,000 compounds, 0.061% hits; AID 651647;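 active means GFP/RFP ratio change of at least 30% with cell ATP level not reduced by more than half and red fluorescence within 50% of control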
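Material – HT1080 RFP-PRO-GFP cells · Control set – DMSO wells and RFP-L50D-GFP cells · Incubation – overnight cell settling, then overnight compound exposure, 37 °C, 5% CO2 · Compound dosing – single-point 20 µM compound, 1% DMSO · Read-out – GFP/RFP fluorescence ratio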
FGF22 binding: shifts melting point of recombinant human FGF22 | Q9HCT0 | recombinant FGF22 thermal shift, SYPRO orange fluorescence; percent of sucrose octasulfate shift, DMSO zero | activity (Tm shift, normalised), % at 9.99 µM | 340,000 compounds, 1.5% hits;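 active means mean Tm shift, scaled 0 neutral to 100 positive control, at about 1.3% or above, every replicate too, limit read from the data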
VLA-4 inh: inhibition in a human VLA-4 binding assay | VLA-4 expressing cells, ligand binding flow cytometry | inhibition, % (about 7 µM as worked out from the volumes in the protocol) | 330,000 compounds, 0.2% hits; in the data active means inhibition above about 50%
DAGLB inhibitor: diacylglycerol lipase beta (human) inhibition | AID 504411 | HEK293T DAGLB membrane lysate, EnzChek fluorogenic substrate | inhibition, % at 5.17 µM | 340,000 compounds, 0.059% hits; in the data active means inhibition above about 34%;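 further: 0% = enzyme with vehicle and 100% = wells lacking enzyme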
ABCB6 inh 2: inhibitors of human ABC transporter ABCB6; K562-ABCB6 porphyrin accumulation, flow cytometry, 1 h; stronger effect = lower value; fluorescence ratio to DMSO, % at 10 µM; 360,000 compounds, 0.19% hits; AID 602162;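 active means fluorescence ratio to DMSO below 75%, the collection mean minus 3 SD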;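 further: signal is porphyrin accumulated inside mitochondria; 100% equals median channel fluorescence of DMSO control wells; lower ratio means ABCB6 inhibition with less porphyrin fluorescence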
Target sequence (Q9NP58 whole entry, looked up): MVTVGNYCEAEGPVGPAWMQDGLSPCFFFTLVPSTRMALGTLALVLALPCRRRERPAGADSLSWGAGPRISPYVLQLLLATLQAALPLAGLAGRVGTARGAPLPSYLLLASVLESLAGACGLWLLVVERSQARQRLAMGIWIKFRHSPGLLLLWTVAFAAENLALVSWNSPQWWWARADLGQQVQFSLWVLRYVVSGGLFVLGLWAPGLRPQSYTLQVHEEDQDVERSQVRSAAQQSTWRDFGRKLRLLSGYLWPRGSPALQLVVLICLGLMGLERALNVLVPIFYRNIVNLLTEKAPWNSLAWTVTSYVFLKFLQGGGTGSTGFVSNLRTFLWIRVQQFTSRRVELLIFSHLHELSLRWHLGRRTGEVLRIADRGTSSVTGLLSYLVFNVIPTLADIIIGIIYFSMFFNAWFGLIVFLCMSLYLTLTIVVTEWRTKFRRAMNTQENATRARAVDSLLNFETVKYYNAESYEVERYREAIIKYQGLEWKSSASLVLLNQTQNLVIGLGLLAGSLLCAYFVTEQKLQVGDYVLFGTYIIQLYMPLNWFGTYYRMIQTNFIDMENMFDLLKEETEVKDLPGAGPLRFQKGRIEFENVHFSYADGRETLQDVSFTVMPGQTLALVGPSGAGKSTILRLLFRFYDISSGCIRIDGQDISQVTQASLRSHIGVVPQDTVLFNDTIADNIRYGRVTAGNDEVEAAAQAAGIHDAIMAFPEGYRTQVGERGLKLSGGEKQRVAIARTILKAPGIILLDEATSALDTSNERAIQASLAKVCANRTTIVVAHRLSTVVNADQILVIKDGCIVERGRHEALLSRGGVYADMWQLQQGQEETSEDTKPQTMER
Granule exo CP1: lytic granule exocytosis inhibition | TALL-104 cells, LAMP-1 externalization, flow cytometry; stimulated with PMA plus thapsigargin | 1,500 compounds, 11% hits | shares compounds with Exocytosis inh | inhibition, % at 10 µM; in the data active means inhibition above about 60%;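 further: 0% = stimulated vehicle wells and 100% = unstimulated wells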
Active calls of the source: *; i = inactive; . = not tested or not shown.

SMILES	Exocytosis inh	MT1-MMP act inh	FGF22 binding	VLA-4 inh	DAGLB inhibitor	ABCB6 inh 2	Granule exo CP1
COc1ccc(N(CC(=O)NCCSc2ccccn2)S(=O)(=O)c2ccccc2)c(OC)c1	65*	-4	0	-14	1	98	101*
CN(Cc1ccccc1OCCO)CC1CCCN(CCc2ccc(Cl)cc2)C1 (stereo not given)	58*	6	0	-4	0	101	-11
O=C(C[C@@H]1CC[C@@H]2[C@H](COC[C@H](O)CN2S(=O)(=O)c2ccccc2Cl)O1)N1CCC(Cc2ccccc2)CC1	.	.	-1	.	.	.	.
COc1ccc(CCN2CCCC(CN(C)Cc3cc(Cl)c(O)c(OC)c3)C2)cc1 (stereo not given)	56*	0	0	-5	2	100	-11
COc1ccccc1C(=O)Nc1c(C(=O)N(CCN(C)C)Cc2ccco2)oc2ccccc12	66*	-3	0	5	-3	102	2
CCOC(=O)c1c(-c2ccccc2)csc1NC(=O)CSc1nnc(C)s1	4	-9	.	18	-5	92	.
Oc1ccccc1Nc1nc(NCc2ccco2)c2ccccc2n1	61*	3	0	-6	0	93	89*
CCOc1ccc(NC(=O)C2CCCN2S(=O)(=O)c2ccc(OCC)cc2)cc1 (stereo not given)	56*	0	0	-36	-1	95	-5
O=C(Nc1cccc(Cl)c1)c1ccc(NCCCN2CCOCC2)c([N+](=O)[O-])c1	10	4	.	2	8	97	.
N#Cc1nc(COc2ccccc2Cl)oc1NCc1ccco1	56*	-7	.	11	-3	87	-8
Cc1ccc(NC(=O)CC2SC3=NCCCN3C2=O)c(C)c1 (stereo not given)	67*	-32	.	3	-1	93	-12
Clc1ccc(OCCCNCc2ccccc2)c2ccccc12	99*	1	0	-6	-3	92	6
Cc1oc(-c2ccc(Cl)cc2)nc1CS(=O)CC(=O)NCCN1CCCC1 (stereo not given)	56*	-4	0	22	0	92	-11
CCc1ccccc1NC(=O)CN(c1ccc(OC)cc1OC)S(=O)(=O)c1ccccc1	70*	-4	0	-3	-5	100	-11
Cc1ccc(S(=O)(=O)NC(CC(=O)O)c2ccco2)cc1 (stereo not given)	-2	3	0	4	0	101	.
C[C@@H]1CN([C@H](C)CO)C(=O)c2cc(-c3ccc(F)cc3)cnc2O[C@@H]1CN(C)CC1CCCC1	.	.	0	.	.	.	.
COC(=O)c1ccc(CCc2cc(O)c(Br)cc2O)cc1	98*	1	-1	.	-3	95	77*
Fc1cccc(Cc2c(-c3ccco3)nc3ccc(Cl)cn23)c1	58*	-4	.	.	.	105	-11
Cc1noc(C)c1S(=O)(=O)N(C)C[C@@H]1OCCCC[C@H](C)Oc2ccc(NC(=O)Nc3ccc(F)cc3)cc2C(=O)N([C@H](C)CO)C[C@@H]1C	.	.	1	.	.	.	.
C[C@H](CO)N1C[C@H](C)[C@H](CN(C)S(=O)(=O)c2ccc(Cl)cc2)Oc2ccc(NC(=O)Nc3ccc4c(c3)OCO4)cc2CC1=O	.	.	0	.	.	.	.
Oc1cc(Br)ccc1C=Nc1ccc(N2CCCCC2)cc1	65*	12	0	-2	9	100	-3
C[C@H]1CN([C@@H](C)CO)C(=O)Cc2cc(NC(=O)Nc3cccc4ccccc34)ccc2O[C@H]1CN(C)C(=O)Nc1cccc2ccccc12	.	.	0	.	.	.	.
Nc1ccc(-c2nc3ccc(N)cc3o2)cc1	63*	-1	-1	1	3	104	-3
COc1ccccc1C(=O)Nc1cccc2cccnc12	56*	-4	0	3	-9	100	-14
CN(C)CCC(=O)c1ccc2c(c1)OCO2	102*	-2	.	15	0	104	103*
SMILES	Exocytosis inh	MT1-MMP act inh	FGF22 binding	VLA-4 inh	DAGLB inhibitor	ABCB6 inh 2	Granule exo CP1
CCC(=O)Nc1ccc2c(c1)C(=O)N(C)C[C@@H](OC)[C@@H](C)CN(C(=O)c1ccncc1)[C@@H](C)CO2	.	.	0	.	.	.	.
Oc1ccccc1C1CC(c2cccs2)=NC(c2cccc(Br)c2)N1 (stereo not given)	69*	-9	0	-6	2	102	-15
O=C1CC[C@@H](C(=O)O)N1	-3	1	0	18	1	100	.
O=C(CSc1ncnc2c1cnn2CCc1ccccc1)Nc1cccc(C(F)(F)F)c1	83*	-10	.	17	-10	92	3
COC(=O)C[C@@H]1C[C@H]2c3cc(NC(=O)NC4CCCCC4)ccc3O[C@H]2[C@@H](CO)O1	.	.	0	.	.	.	.
COc1ccc(CC(=O)Nc2ccc(-c3cn4ccccc4n3)cc2)cc1	-1	7	.	10	-3	90	.
O=C(C[C@H]1CC[C@@H](NC(=O)c2ccc(F)cc2)[C@H](CO)O1)NCc1ccncn1	.	.	0	.	.	.	.
Cc1cc(-c2ccccc2)nc2cc(C(=O)N(Cc3ccccc3)Cc3ccccc3)nn12	80*	-17	.	1	-3	104	-2
O=c1/c(=C\c2cccnc2)sc2nc3ccccc3n12	2	-2	0	.	-3	102	.
NS(=O)(=O)c1ccc(CCNCc2ccccc2OCc2ccc(Cl)cc2)cc1	57*	7	0	4	-1	90	-11
CNC(=O)C[C@H]1CC[C@H]2[C@@H](COc3ccc(NC(=O)Nc4c(C)noc4C)cc3C(=O)N2C)O1	.	.	0	.	.	.	.
COc1cc(CCCN2CCNC[C@@H]2c2ccccc2)cc(OC)c1OC	2	-9	0	-6	0	100	.
CCOC(=O)C1(Cc2ccccc2)CCN(Cc2ccc(C)s2)CC1	64*	0	0	12	-5	94	-4
O=C(NCC[C@@H]1CC[C@H](NC(=O)C2CCC2)[C@H](CO)O1)c1ccc(F)cc1	.	.	0	.	.	.	.
CCOc1cccc(CN(CC)CC2CCCN(CCc3cccc(OC)c3)C2)c1O (stereo not given)	85*	0	0	1	1	96	-12
O=C(COC(=O)C1CC1)Nc1ncc(Cl)cc1Cl	6	-4	0	11	2	97	.
COc1ccccc1S(=O)(=O)N(C)C[C@@H]1OCc2ccccc2-c2ccccc2C(=O)N([C@H](C)CO)C[C@@H]1C	.	.	0	.	.	.	.
O=C(Nc1cnn(Cc2ccccc2)c1)c1cc2nc(-c3ccco3)cc(C(F)(F)F)n2n1	96*	-2	.	6	-1	99	-5
